In data set [1] the target is Nitric oxide synthase, inducible (Homo sapiens, UniProt P35228). Put plainly: Inhibition of human iNOS expressed in HEK293 cells assessed as NO production by transient transfection assay. Format: cell-based. The essentials: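 HEK293 cells grown to ~70% confluence in DMEM/10% FBS with pen/strep. Cells transiently transfected with 10 µg human or murine iNOS plasmid (Fugene 6), 4 h at 37 °C, 10% CO2. Trypsinized, plated at 5 × 10⁵ cells/mL and dosed at once; 1400W 100 µM final as positive control. After 18 h, NO read as DAN fluorescence (10 µg/mL, 20 min RT, then NaOH). EC50 from 3 runs, 10-point curves, n = 8/point.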
Chain of Nitric oxide synthase, inducible (P35228 whole entry): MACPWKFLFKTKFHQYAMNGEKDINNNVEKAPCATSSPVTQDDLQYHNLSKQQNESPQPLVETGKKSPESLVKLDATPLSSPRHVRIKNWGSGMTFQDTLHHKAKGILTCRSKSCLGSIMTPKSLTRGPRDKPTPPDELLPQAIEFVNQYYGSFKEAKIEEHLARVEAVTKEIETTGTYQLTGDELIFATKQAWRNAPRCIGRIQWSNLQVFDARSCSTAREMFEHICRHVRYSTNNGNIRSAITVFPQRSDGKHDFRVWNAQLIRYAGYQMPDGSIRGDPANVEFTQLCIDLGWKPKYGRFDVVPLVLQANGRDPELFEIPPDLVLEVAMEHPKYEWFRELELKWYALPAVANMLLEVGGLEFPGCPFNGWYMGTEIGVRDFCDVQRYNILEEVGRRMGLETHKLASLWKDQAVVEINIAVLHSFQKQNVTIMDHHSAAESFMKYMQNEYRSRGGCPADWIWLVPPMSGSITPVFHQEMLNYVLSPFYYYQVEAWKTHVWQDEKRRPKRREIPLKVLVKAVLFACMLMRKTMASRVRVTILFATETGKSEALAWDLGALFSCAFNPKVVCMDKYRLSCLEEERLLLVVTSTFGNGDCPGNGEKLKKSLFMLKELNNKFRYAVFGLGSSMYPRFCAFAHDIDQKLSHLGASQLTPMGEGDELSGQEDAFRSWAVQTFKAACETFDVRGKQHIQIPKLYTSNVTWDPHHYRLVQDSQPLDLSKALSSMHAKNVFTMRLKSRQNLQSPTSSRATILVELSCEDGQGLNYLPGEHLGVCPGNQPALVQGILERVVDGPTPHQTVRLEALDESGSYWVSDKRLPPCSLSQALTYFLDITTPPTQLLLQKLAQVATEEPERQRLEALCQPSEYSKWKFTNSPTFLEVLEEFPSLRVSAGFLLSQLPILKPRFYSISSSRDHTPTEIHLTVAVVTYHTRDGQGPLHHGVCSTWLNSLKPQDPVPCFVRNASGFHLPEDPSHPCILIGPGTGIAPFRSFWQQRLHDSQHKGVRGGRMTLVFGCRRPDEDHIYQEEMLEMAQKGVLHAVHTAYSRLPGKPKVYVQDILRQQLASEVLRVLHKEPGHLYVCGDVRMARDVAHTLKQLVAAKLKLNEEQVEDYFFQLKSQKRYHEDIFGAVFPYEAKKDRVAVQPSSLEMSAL

The next data set has as its target T1, Nitric oxide synthase 3 (Homo sapiens, UniProt P29474).
T1 sequence (P29474 whole entry): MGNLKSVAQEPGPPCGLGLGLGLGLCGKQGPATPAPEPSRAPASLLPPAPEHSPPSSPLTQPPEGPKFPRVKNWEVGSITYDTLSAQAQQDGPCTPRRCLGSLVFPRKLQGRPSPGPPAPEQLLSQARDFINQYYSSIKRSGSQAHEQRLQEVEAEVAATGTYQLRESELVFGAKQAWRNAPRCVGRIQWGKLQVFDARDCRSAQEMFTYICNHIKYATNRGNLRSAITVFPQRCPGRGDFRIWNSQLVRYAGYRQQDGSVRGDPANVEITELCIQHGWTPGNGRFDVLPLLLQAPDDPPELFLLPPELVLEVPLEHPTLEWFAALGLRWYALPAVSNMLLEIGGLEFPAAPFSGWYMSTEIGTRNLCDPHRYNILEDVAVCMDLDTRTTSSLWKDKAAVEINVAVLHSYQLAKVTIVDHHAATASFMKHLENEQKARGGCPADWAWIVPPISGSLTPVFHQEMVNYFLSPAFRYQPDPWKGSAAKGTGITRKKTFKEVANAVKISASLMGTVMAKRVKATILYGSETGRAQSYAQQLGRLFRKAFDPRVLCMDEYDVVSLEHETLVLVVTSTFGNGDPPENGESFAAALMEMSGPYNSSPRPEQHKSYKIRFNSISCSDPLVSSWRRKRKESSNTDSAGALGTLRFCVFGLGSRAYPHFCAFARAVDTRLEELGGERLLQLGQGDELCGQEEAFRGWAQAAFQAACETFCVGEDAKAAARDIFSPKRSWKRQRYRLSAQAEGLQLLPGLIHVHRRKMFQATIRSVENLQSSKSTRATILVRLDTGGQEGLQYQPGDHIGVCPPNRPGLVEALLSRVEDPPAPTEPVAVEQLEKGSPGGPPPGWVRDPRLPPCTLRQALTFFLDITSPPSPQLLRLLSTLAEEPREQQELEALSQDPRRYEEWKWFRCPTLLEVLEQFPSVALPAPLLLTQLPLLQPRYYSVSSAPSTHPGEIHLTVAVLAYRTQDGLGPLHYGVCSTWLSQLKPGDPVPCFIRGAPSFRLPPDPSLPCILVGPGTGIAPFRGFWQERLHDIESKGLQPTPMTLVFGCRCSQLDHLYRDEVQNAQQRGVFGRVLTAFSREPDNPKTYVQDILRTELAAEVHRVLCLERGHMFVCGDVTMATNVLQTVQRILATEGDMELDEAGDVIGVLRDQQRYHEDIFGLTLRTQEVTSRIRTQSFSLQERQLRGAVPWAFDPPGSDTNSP
Put plainly: Inhibition of human eNOS expressed in HEK293 cells assessed as NO production by transient transfection assay. Format: cell-based. The essentials:
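HEK293 cells grown to ~70% confluence in DMEM/10% FBS with pen/strep, transfected with 15 µg human eNOS plasmid plus Fugene 6 (3:1 µL:µg), 4 h at 37 °C, 10% CO2. Cells replated at 5 × 10⁵/mL, compound added at once, 24 h incubation, then A23187 (83 nM final). After 18 h, NO read by DAN fluorescence.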

For a further data set, the target named is Nitric oxide synthase 1 (Homo sapiens, UniProt P29475). Put plainly: Inhibition of human nNOS expressed in HEK293 cells assessed as NO production by transient transfection assay. Format: cell-based.
Chain of Nitric oxide synthase 1 (P29475 whole entry): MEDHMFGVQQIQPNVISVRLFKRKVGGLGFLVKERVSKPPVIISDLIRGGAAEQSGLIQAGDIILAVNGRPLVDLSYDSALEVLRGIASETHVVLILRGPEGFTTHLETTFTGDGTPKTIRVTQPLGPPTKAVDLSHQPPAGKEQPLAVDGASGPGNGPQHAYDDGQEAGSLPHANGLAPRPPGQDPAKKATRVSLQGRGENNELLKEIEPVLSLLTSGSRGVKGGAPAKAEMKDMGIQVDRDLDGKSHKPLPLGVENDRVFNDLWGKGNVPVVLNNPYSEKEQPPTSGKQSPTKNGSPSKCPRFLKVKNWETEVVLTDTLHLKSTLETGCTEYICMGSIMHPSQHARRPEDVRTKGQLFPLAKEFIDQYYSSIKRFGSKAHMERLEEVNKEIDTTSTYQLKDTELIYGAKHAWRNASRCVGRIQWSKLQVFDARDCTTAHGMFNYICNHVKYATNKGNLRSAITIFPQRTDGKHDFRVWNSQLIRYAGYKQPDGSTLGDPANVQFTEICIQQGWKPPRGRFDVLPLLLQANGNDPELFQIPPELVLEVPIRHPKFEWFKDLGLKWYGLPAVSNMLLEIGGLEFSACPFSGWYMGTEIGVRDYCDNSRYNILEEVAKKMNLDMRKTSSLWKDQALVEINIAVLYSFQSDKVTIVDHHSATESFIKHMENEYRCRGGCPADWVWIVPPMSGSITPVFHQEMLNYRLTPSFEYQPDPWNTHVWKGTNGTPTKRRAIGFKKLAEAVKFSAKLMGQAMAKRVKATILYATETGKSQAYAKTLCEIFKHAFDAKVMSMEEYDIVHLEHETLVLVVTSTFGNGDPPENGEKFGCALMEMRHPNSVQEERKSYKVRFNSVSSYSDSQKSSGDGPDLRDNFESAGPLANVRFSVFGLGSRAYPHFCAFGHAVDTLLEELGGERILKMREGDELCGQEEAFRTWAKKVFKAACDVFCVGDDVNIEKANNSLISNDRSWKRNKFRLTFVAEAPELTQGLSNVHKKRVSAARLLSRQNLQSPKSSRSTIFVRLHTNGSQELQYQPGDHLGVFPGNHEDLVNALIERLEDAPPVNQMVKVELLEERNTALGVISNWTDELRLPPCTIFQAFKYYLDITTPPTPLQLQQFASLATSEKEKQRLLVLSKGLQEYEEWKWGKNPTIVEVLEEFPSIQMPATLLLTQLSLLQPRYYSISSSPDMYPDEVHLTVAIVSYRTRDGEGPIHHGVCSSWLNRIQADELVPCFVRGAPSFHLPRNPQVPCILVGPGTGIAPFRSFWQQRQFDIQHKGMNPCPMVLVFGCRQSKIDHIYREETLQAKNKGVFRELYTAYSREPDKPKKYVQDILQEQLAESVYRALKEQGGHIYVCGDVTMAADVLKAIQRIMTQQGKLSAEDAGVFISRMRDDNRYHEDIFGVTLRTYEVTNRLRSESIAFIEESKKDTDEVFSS
In the next data set the test system is Mus musculus. Put plainly: Reduction of plasma nitrate level in LPS-challenged BALB/c mouse at 30 mg/kg, po. The class given is functional. Further details: scale not given: the % may be the effect or the level left. The essentials:
(§1)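 Male Balb/c mice were dosed by oral gavage (90% PEG/5% Tween 80/5% PVP + 90% CMC (0.5% w/v)) at t = 0 h, 30 mg/kg for single-dose lines. LPS 10 mg/kg ip in 0.9% NaCl followed immediately. At 6 h, EDTA plasma was taken for nitrate and drug levels. Nitrate reduction is relative to vehicle; ED50 came from full oral dose-response.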

The nature of data set [2]: Drug level in LPS-challenged BALB/c mouse plasma at 30 mg/kg, po after 6 hrs. The class given is ADME, organism-based. Further details: dose 30 mg/kg, route oral. The method in brief:
as §1

The target in the next data set is T2, Cytochrome P450 1A2 (Homo sapiens, UniProt P05177).
T2 sequence (P05177 whole entry): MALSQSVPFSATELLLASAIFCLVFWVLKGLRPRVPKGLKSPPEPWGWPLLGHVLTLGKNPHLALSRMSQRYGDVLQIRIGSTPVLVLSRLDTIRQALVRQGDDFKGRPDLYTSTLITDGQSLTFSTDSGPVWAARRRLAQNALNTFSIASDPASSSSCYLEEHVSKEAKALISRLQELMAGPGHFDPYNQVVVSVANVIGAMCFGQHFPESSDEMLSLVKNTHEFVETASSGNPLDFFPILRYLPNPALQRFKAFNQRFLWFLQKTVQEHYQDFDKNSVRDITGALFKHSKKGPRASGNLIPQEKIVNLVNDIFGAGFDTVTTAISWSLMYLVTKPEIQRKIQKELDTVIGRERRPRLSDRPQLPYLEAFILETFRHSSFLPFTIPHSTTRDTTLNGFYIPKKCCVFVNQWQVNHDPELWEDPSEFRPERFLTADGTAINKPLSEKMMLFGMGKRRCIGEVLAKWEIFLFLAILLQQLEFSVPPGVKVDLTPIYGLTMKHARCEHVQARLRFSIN
Put plainly: Inhibition of CYP1A2. The class given is ADME.

Another data set concerns the target Cytochrome P450 3A4 (Homo sapiens, UniProt P08684). Put plainly: Inhibition of CYP3A4. Format: ADME.
The next data set addresses Cytochrome P450 2D6 (Homo sapiens, UniProt P10635). Put plainly: Inhibition of CYP2D6. Format: ADME.
A further data set addresses Cytochrome P450 2C19 (Homo sapiens, UniProt P33261). Put plainly: Inhibition of CYP2C19. The class given is ADME.

Molecules are shown by their SMILES.

Chain of Cytochrome P450 2C19 (P33261 whole entry): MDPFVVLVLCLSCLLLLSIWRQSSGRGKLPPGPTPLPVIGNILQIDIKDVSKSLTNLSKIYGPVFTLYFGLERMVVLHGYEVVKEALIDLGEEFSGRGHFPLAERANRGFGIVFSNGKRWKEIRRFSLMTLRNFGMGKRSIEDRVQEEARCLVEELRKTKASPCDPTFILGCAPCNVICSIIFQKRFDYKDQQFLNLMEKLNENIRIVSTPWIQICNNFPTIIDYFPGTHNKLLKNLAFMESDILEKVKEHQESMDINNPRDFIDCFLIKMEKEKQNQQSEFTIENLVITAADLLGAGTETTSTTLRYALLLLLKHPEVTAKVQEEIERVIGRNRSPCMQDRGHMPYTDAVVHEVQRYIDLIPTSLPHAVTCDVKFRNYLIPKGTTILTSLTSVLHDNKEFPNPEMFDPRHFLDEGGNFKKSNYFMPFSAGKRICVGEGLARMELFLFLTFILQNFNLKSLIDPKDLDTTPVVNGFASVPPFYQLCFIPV
Chain of Cytochrome P450 3A4 (P08684 whole entry): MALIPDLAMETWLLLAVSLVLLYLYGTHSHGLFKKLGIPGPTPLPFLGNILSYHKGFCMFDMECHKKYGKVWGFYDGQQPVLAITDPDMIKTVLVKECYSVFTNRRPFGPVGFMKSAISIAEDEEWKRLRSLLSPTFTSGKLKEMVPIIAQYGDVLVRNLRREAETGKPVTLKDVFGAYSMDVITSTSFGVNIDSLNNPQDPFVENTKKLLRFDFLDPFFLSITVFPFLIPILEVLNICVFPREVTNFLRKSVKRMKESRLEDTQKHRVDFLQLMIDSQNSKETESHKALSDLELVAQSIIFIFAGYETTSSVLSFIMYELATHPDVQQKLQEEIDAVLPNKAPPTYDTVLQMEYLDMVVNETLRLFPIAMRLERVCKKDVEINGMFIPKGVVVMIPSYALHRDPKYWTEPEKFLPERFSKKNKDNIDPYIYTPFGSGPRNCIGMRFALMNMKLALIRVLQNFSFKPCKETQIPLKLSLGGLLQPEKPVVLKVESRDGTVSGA
Chain of Cytochrome P450 2D6 (P10635 whole entry): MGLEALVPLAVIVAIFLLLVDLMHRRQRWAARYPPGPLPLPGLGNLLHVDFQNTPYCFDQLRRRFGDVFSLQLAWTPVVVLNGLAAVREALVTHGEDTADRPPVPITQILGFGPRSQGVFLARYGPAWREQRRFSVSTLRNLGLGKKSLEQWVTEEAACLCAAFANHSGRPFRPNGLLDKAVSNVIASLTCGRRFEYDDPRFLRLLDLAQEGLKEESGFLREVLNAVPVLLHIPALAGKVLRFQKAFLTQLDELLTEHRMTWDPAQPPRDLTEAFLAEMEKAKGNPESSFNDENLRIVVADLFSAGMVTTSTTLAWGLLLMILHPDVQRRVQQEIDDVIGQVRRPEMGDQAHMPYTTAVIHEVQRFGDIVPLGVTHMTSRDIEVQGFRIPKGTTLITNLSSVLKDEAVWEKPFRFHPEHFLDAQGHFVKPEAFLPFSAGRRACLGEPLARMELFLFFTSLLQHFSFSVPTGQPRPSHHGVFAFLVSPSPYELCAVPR

What is called EC50 is the concentration that produces a half-maximal response. Take `Cc1ncsc1C(=O)N(Cc1cc(=O)[nH]c2c(F)c(F)ccc12)c1cccc(Cl)c1`: the EC50 in data set [1] was 0.002 µM; on Nitric oxide synthase 3, 3 µM; on Nitric oxide synthase 1 it was 0.12 µM; on Cytochrome P450 1A2, 52 µM; on Cytochrome P450 3A4 it was 4.9 µM; at Cytochrome P450 2D6, above 100 µM. The compound further yielded an EC50 on Cytochrome P450 2C19 of 19 µM. Besides, in the data set with Mus musculus, the Activity is 62%. The concentration at 6 h in data set [2] stood at 8 ng/mL.
For the compound `Cc1ncsc1C(=O)N(Cc1cc(=O)[nH]c2c(F)cccc12)c1cccc(Cl)c1`, the concentration for a half-maximal effect (EC50) in data set [1] was 0.011 µM; at Nitric oxide synthase 3, 26 µM; on Nitric oxide synthase 1, 2.3 µM; on Cytochrome P450 1A2, above 100 µM; at Cytochrome P450 3A4, 7 µM; on Cytochrome P450 2D6, above 100 µM. Further, the EC50 on Cytochrome P450 2C19 stood at 13 µM. This compound also displayed an Activity in the data set with Mus musculus of 90%. The concentration at 6 h in [2] was found to be 77 ng/mL.
As to `CC1=C(C(=O)N(Cc2cc(=O)[nH]c3c(F)c(F)ccc23)c2cccc(Cl)c2)CNCC1`, the EC50 in data set [1] was 0.011 µM; at Nitric oxide synthase 3, 2.5 µM; on Nitric oxide synthase 1 it was 0.29 µM; at Cytochrome P450 1A2, above 100 µM; at Cytochrome P450 3A4, 3.4 µM; on Cytochrome P450 2D6, above 100 µM. For the same compound, it took 30 µM to reach a half-maximal effect at Cytochrome P450 2C19 (EC50). The compound further registered an Activity in the data set with Mus musculus of 95%. The same compound yielded a concentration at 6 h in data set [2] of 63 ng/mL.
On to `Cc1ncsc1C(=O)N(Cc1c[n+]([O-])cc2c(F)c(F)ccc12)c1cccc(Cl)c1`, for which the EC50 in data set [1] is 0.019 µM; at Nitric oxide synthase 3, 34 µM; at Nitric oxide synthase 1, 3.2 µM; at Cytochrome P450 1A2, above 100 µM; on Cytochrome P450 3A4, 1.8 µM; on Cytochrome P450 2D6, above 100 µM. This compound also had a concentration for a half-maximal effect (EC50) on Cytochrome P450 2C19 of 93 µM. Further, the Activity in the data set with Mus musculus came to 10%. In addition, in [2], the concentration at 6 h is 20 ng/mL.
Turning to `CC(C)C(=O)N(Cc1cc(=O)[nH]c2c(F)cccc12)c1cccc(Cl)c1`, the EC50 was 0.16 µM in data set [1]; above 100 µM on Nitric oxide synthase 3; 2.9 µM at Nitric oxide synthase 1; above 100 µM at Cytochrome P450 1A2; 7.6 µM on Cytochrome P450 3A4; above 100 µM at Cytochrome P450 2D6. At Cytochrome P450 2C19, the response was half-maximal at 42 µM (EC50). The Activity in the data set on Mus musculus was 6%. Besides, the concentration at 6 h in data set [2] was determined as 21 ng/mL.
For `Cn1cncc1C(=O)N(Cc1cc(=O)[nH]c2c(F)c(F)ccc12)c1cccc(Cl)c1`, the EC50 in [1] was determined as 0.003 µM; at Nitric oxide synthase 3 it was 0.42 µM; at Nitric oxide synthase 1, 0.07 µM; on Cytochrome P450 1A2, 95 µM; on Cytochrome P450 3A4 it was 1.4 µM; at Cytochrome P450 2D6 it was 21 µM. The response at Cytochrome P450 2C19 was half-maximal at 11 µM (EC50). In the data set on Mus musculus, the Activity is listed as 95%. Further, the concentration at 6 h in data set [2] came to 18 ng/mL.

The record behind these values is ChEMBL document CHEMBL1138485, “Discovery of inducible nitric oxide synthase (iNOS) inhibitor development candidate KD7332, part 1: Identification of a novel, potent, and selective series of quinolinone iNOS dimerization inhibitors that are orally active in rodent pain models” (J Med Chem, 2009).
